Source: ChEMBL document CHEMBL1208682, “New quinoline derivatives: synthesis and investigation of antibacterial and antituberculosis properties” (2010)
≈ marks a conversion by molar mass, not a printed value.

Tests used:
Assay type in all cases: functional
Staphylococcus aureus = assay: Antibacterial activity against Staphylococcus aureus ATCC 25923 after 3 to 4 days by serial plate dilution method; conditions: for MIC: Staphylococcus aureus, ATCC 25923
Klebsiella pneumoniae = assay: Antibacterial activity against recultured Klebsiella pneumoniae after 3 to 4 days by serial plate dilution method; conditions: for MIC: Klebsiella pneumoniae
Pseudomonas aeruginosa = assay: Antibacterial activity against Pseudomonas aeruginosa ATCC 27853 after 3 to 4 days by serial plate dilution method; conditions: for MIC: Pseudomonas aeruginosa, ATCC 27853
Escherichia coli = assay: Antibacterial activity against Escherichia coli ATCC 25922 after 3 to 4 days by serial plate dilution method; conditions: for MIC: Escherichia coli, ATCC 25922
[1] = system: Mycobacterium tuberculosis; assay: Antituberculosis activity against Mycobacterium tuberculosis H37Rv ATCC 27294 after 7 days using resazurin dye by broth microdilution assay; conditions: H37Rv ATCC 27294, 168 h
Method in brief: (§1)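 M. tuberculosis H37Rv grown in Middlebrook 7H9 with 10% OADC and 0.5% glycerol, adjusted to McFarland 1.0. Compounds were dissolved in DMF as stocks and tested at final levels of 1.56, 3.12, 6.25, 12.5, 25 and 50 in 96-well REMA. Controls were DMF-only, growth, rifampicin and isoniazid. After 7 days at 37 °C, 0.01% resazurin was added for 24 h and the colour change read.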

[2] = system: Mycobacterium tuberculosis; assay: Antituberculosis activity against Mycobacterium tuberculosis at MIC concentration after 7 days using resazurin dye by broth microdilution assay; method in brief: as §1

Compound | diameter of the inhibition zone (DIZ) (Staphylococcus aureus) [mm] | MIC (Staphylococcus aureus) [µg/mL] | diameter of the inhibition zone (DIZ) (Klebsiella pneumoniae) [mm] | MIC (Klebsiella pneumoniae) [µg/mL] | diameter of the inhibition zone (DIZ) (Pseudomonas aeruginosa) [mm] | MIC (Pseudomonas aeruginosa) [µg/mL] | diameter of the inhibition zone (DIZ) (Escherichia coli) [mm] | MIC (Escherichia coli) [µg/mL] | MIC [1] [µM] | inhibition (INH) [2] [%]
Cc1nc[nH]c1/C=N/Nc1cc(C(F)(F)F)nc2c(C(F)(F)F)cccc12 | 24 | 6.25 (≈ 16.1 µM) | 22 | 6.25 (≈ 16.1 µM) | 25 | 6.25 (≈ 16.1 µM) | 26 | 6.25 (≈ 16.1 µM) | 3.12 (≈ 1.21 µg/mL) | 99
COCCNC(=S)NNc1cc(C(F)(F)F)nc2c(C(F)(F)F)cccc12 | 11 | 12.5 (≈ 30.3 µM) | <10 | 50 (≈ 121 µM) | 12 | 12.5 (≈ 30.3 µM) | 10 | 12.5 (≈ 30.3 µM) | 25 (≈ 10.3 µg/mL) | –
CO[C@H]1/C=C/O[C@@]2(C)Oc3c(C)c(O)c4c(O)c(c(/C=N/N5CCN(C)CC5)c(O)c4c3C2=O)NC(=O)/C(C)=C\C=C\[C@H](C)[C@H](O)[C@@H](C)[C@@H](O)[C@@H](C)[C@H](OC(C)=O)[C@@H]1C [RIFAMPIN] | – | – | – | – | – | – | – | – | 0.5 (≈ 0.411 µg/mL) | 99
O=C1CC(CCc2ccc3c(c2)OCO3)=NN1c1cc(C(F)(F)F)nc2c(C(F)(F)F)cccc12 | 22 | 6.25 (≈ 12.6 µM) | 22 | 6.25 (≈ 12.6 µM) | 24 | 6.25 (≈ 12.6 µM) | 21 | 6.25 (≈ 12.6 µM) | – | –
COc1ccc2[nH]cc(/C=N/Nc3cc(C(F)(F)F)nc4c(C(F)(F)F)cccc34)c2c1 | 22 | 6.25 (≈ 13.8 µM) | 20 | 6.25 (≈ 13.8 µM) | 25 | 6.25 (≈ 13.8 µM) | 23 | 6.25 (≈ 13.8 µM) | 25 (≈ 11.3 µg/mL) | –
CCCCCCC/C=N/Nc1cc(C(F)(F)F)nc2c(C(F)(F)F)cccc12 | 12 | 12.5 (≈ 30.8 µM) | 12 | 12.5 (≈ 30.8 µM) | 14 | 12.5 (≈ 30.8 µM) | 24 | 6.25 (≈ 15.4 µM) | 6.25 (≈ 2.53 µg/mL) | 95
FC(F)(F)c1cc(N/N=C/c2ccc3nonc3c2)c2cccc(C(F)(F)F)c2n1 | 18 | 6.25 (≈ 14.7 µM) | 20 | 6.25 (≈ 14.7 µM) | 24 | 6.25 (≈ 14.7 µM) | 22 | 6.25 (≈ 14.7 µM) | 12.5 (≈ 5.32 µg/mL) | <90
CCCCCNC(=O)NNc1cc(C(F)(F)F)nc2c(C(F)(F)F)cccc12 | 10 | 12.5 (≈ 30.6 µM) | <10 | 50 (≈ 122 µM) | 14 | 12.5 (≈ 30.6 µM) | 10 | 12.5 (≈ 30.6 µM) | 25 (≈ 10.2 µg/mL) | –
CC(=O)OCc1ccc(/C=N/Nc2cc(C(F)(F)F)nc3c(C(F)(F)F)cccc23)o1 | 10 | 12.5 (≈ 28.1 µM) | 11 | 12.5 (≈ 28.1 µM) | 14 | 12.5 (≈ 28.1 µM) | 20 | 6.25 (≈ 14 µM) | > 50 | –
FC(F)(F)c1cc(N/N=C/c2cocc2Br)c2cccc(C(F)(F)F)c2n1 | <10 | 50 (≈ 111 µM) | <10 | 50 (≈ 111 µM) | <10 | 50 (≈ 111 µM) | <10 | 50 (≈ 111 µM) | > 50 | –
O=C(O)c1cn(C2CC2)c2cc(N3CCNCC3)c(F)cc2c1=O [CIPROFLOXACIN] | 26 | – | 24 | 3.12 (≈ 9.42 µM) | 31 | – | 28 | – | – | –
Fc1ccccc1NC(=S)NNc1cc(C(F)(F)F)nc2c(C(F)(F)F)cccc12 | <10 | 50 (≈ 112 µM) | <10 | 50 (≈ 112 µM) | <10 | 50 (≈ 112 µM) | <10 | 50 (≈ 112 µM) | > 50 | –
Oc1cc(F)ccc1/C=N/Nc1cc(C(F)(F)F)nc2c(C(F)(F)F)cccc12 | 13 | 12.5 (≈ 30 µM) | 13 | 12.5 (≈ 30 µM) | 12 | 12.5 (≈ 30 µM) | 22 | 6.25 (≈ 15 µM) | > 50 | –
O=C1CC(c2ccccc2)=NN1c1cc(C(F)(F)F)nc2c(C(F)(F)F)cccc12 | 18 | 6.25 (≈ 14.8 µM) | 10 | 12.5 (≈ 29.5 µM) | 12 | 12.5 (≈ 29.5 µM) | 10 | 12.5 (≈ 29.5 µM) | – | –
N#Cc1cccc(NC(=O)NNc2cc(C(F)(F)F)nc3c(C(F)(F)F)cccc23)c1 | <10 | 50 (≈ 114 µM) | <10 | 50 (≈ 114 µM) | <10 | 50 (≈ 114 µM) | <10 | 50 (≈ 114 µM) | 25 (≈ 11 µg/mL) | –
FC(F)(F)c1cc(N/N=C/c2ccc3c(c2)CCO3)c2cccc(C(F)(F)F)c2n1 | 14 | 12.5 (≈ 29.4 µM) | 12 | 12.5 (≈ 29.4 µM) | 15 | 12.5 (≈ 29.4 µM) | 21 | 6.25 (≈ 14.7 µM) | 25 (≈ 10.6 µg/mL) | –
NNC(=O)c1ccncc1 [ISONIAZID] | – | – | – | – | – | – | – | – | 1.5 (≈ 0.206 µg/mL) | 95
CC1=NN(c2cc(C(F)(F)F)nc3c(C(F)(F)F)cccc23)C(=O)C1 | 24 | 6.25 (≈ 17.3 µM) | 20 | 6.25 (≈ 17.3 µM) | 25 | 6.25 (≈ 17.3 µM) | 22 | 6.25 (≈ 17.3 µM) | – | –
O=C1CC(c2ccncc2)=NN1c1cc(C(F)(F)F)nc2c(C(F)(F)F)cccc12 | 20 | 6.25 (≈ 14.7 µM) | 10 | 12.5 (≈ 29.5 µM) | 12 | 12.5 (≈ 29.5 µM) | 10 | 12.5 (≈ 29.5 µM) | – | –
FC(F)(F)c1cc(N/N=C/c2cccs2)c2cccc(C(F)(F)F)c2n1 | <10 | 50 (≈ 128 µM) | <10 | 50 (≈ 128 µM) | <10 | 50 (≈ 128 µM) | <10 | 50 (≈ 128 µM) | > 50 | –
